Assay [1] deals with SK-MEL-28. The assay can be described thus: Antiproliferative activity against human SK-MEL-28 cells after 48 hrs by MTT assay. In kind it is functional, cell-based. The settings on record: SK-MEL-28, 48 h. For orientation: Tetrazolium assays rely on reduction of a dye to a coloured formazan, in cell work by metabolically active cells.
For assay [2], the system named is SK-MEL-2. The assay can be described thus: Antiproliferative activity against human SK-MEL-2 cells after 48 hrs by MTT assay. The settings on record: SK-MEL-2, 48 h. In kind it is functional, cell-based.
Assay [3] relates to UACC-257. The assay can be described thus: Antiproliferative activity against human UACC257 cells after 48 hrs by MTT assay. In kind it is functional, cell-based. To be noted: UACC-257, 48 h.
Assay [4] relates to SK-MEL-5. The assay can be described thus: Antiproliferative activity against human SK-MEL-5 cells after 48 hrs by MTT assay. In kind it is functional, cell-based. To be noted: SK-MEL-5, 48 h.
Assay [5] has as its system MDA-MB-435. The assay can be described thus: Antiproliferative activity against human MDA-MB-435 cells after 48 hrs by MTT assay. In kind it is functional, cell-based. The settings on record: MDA-MB-435, 48 h.
Assay [6] concerns UACC-62. The assay can be described thus: Antiproliferative activity against human UACC62 cells after 48 hrs by MTT assay. In kind it is functional, cell-based. The settings on record: UACC-62, 48 h.
Assay [7] deals with Malme-3M. The assay can be described thus: Antiproliferative activity against human MALME-3M cells after 48 hrs by MTT assay. In kind it is functional, cell-based.
The test system of assay [8] is SK-OV-3. The experiment in a line: Anticancer activity against human SKOV3 cells after 48 hrs by SRB assay. To be noted: SK-OV-3, 48 h. In kind it is functional. In general terms: Sulforhodamine B stains cellular protein and so reports cell mass.
Assay [9] has as its system BT-549. The assay can be described thus: Anticancer activity against human BT549 cells after 48 hrs by SRB assay. In kind it is functional. To be noted: BT-549, 48 h. The method in brief: (§1)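 NCI five-dose screen. Cells in RPMI 1640 with 5% FBS and 2 mM L-glutamine, seeded at 5000–40,000 cells/well according to doubling time, then pre-incubated 24 h at 37 °C in 5% CO2. Drugs dissolved in DMSO, five concentrations by 10-fold or 1/2-log dilution. Cells fixed with TCA, SRB-stained, A515 read. IC50 solved from [(Ti−Tz)/(C−Tz)]×100 = 50.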

For assay [10], the system named is 786-0. The assay can be described thus: Anticancer activity against human 786-0 cells after 48 hrs by SRB assay. In kind it is functional. To be noted: 786-0, 48 h. In outline:
as §1

Where [11] appears, read: read-out: LC50 (the source's name).

Molecules are shown by their SMILES. pIC50: −log10 of the molar value.

By pIC50 is commonly meant −log10 of the IC50, conventionally taken in molar units. Low readings indicate a high IC50, high ones a low IC50. `O=C(NCCNc1nccc(-c2c(-c3cccc(O)c3)nc3sccn23)n1)c1ccccc1`: the pIC50 in assay [1] was 6.47; in assay [2], 5.53; in [3], 6.31; in [4], 5.38; in assay [5], 6.24; in assay [6], 6.68. In assay [7], this compound had a pIC50 of 6.69.
What is called GI50 is the concentration that inhibits growth by half. A lower GI50 goes with greater sensitivity of the cells. A word on the TGI: it is the concentration giving total growth inhibition. With `O=C(NCCNc1nccc(-c2c(-c3cccc(O)c3)nc3sccn23)n1)c1ccccc1O`, the pIC50 in [1] was 6.17; in assay [3], 6.19; in assay [4], 5.91; in assay [5], 6.36; in [6] it was 6.79; in [7] it was 6.82. Also, the GI50 in [8] came out at 4310 nM; in [9], 4740 nM; in [10], 6250 nM. Besides, the TGI in assay [8] came out at 39700 nM; in assay [9] it was 34900 nM; in [10], 43100 nM. The CC50 in assay [8] (setting [11]), in assay [9] (setting [11]) and in assay [10] (setting [11]) was over 100000 nM in each case.

(Values after ChEMBL document CHEMBL1914423, “New imidazo[2,1-b]thiazole derivatives: synthesis, in vitro anticancer evaluation, and in silico studies” (Eur J Med Chem, 2011).)
